# From PubChem
# Compounds with a hit are over-represented: about 2.5% of the library has one in this group of screens.
# TRPC6 act: mouse TRPC6 channel activators, primary screen, cell-based, HEK293, membrane potential dye | Short transient receptor potential channel 6 (Mus musculus), Q61143 | 0.13% of 310,000 active | HEK293-TRPC6 membrane potential dye fluorescence; stronger effect = higher value | B-score at 10 µM;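 active = B-score of the integrated fluorescence ratio above library mean plus 3 SD, and starting fluorescence ratio within library mean plus 5 SD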;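 also: higher score means more depolarization so channel activation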
# Platelet DG rel: inhibitors of platelet dense granule secretion, primary screen, cell-based, MLPCN, human platelets. AID 1663, 2009. human platelet-rich plasma, SFLLRN dense granule ATP release, luminescence. 0.22% of 300,000 active. inhibition, %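 (compounds screened at 7.5 µM in platelet-rich plasma)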;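 active = mean replicate score, as percent of positive control, at or above 50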
# TRPC4 block: inhibitors of mouse TRPC4 channel, primary screen, Fluo4 calcium, HEK293 TRPC4beta/mu-opioid cells; B-score at 10 µM; DAMGO-evoked Fluo4 calcium flux; stronger effect = lower value; AID 2247, 2010; Short transient receptor potential channel 4 (Mus musculus), Q9QUQ5; 0.39% of 300,000 active;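 active = B-score over 3 SD under the library average, no early fluorescence shift, positive overall ratio signal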
#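 Test system – stable TRPC4beta/mu-opioid receptor HEK293 cells · Probe or stimulus – DAMGO, a submaximal dose followed by a maximal one · Dosing – one concentration per compound · Signal – Fluo4 calcium fluorescence by kinetic imaging, 5 s 1 Hz baseline · Evaluation – per-well B score of integrated baseline-normalized Fluo4 ratio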
# TRPC6 inh: mouse TRPC6 channel inhibitors, primary screen, cell-based, HEK293, membrane potential dye; Short transient receptor potential channel 6 (Mus musculus), Q61143; ACh-evoked depolarization; stronger effect = lower value; B-score at 10 µM; 1.1% of 310,000 active; AID 2553, 2010;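 active = B-score under library mean minus 3 SD, initial fluorescence not abnormally high, positive integrated signal ratio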;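 also: B-score derived from integrated fluorescence ratio over the kinetic read; more negative B-score means stronger inhibition of depolarization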
# TRPC4 act: activators of mouse TRPC4 channel, primary screen, Fluo4 calcium, HEK293 TRPC4beta/mu-opioid cells; Short transient receptor potential channel 4 (Mus musculus), Q9QUQ5; Fluo4 calcium fluorescence; stronger effect = higher value; B-score at 10 µM; 0.49% of 310,000 active; AID 2237, 2010;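 active = B-score above 5 SD of library B-scores, and initial fluorescence ratio not above library mean plus 5 SD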;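 also: positive B-score marks a calcium rise read as TRPC4 activation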
#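 Test system: HEK293 cells stably co-expressing mouse TRPC4beta and mu-opioid receptor | Schedule: Fluo4 dye loading 45 min at room temperature, 110 s recording | Measured by: Kinetic Fluo4 calcium fluorescence, 5 s baseline at 1 Hz | Evaluation: B score of integrated ratio | Controls: Buffer (low) and maximal DAMGO (high)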
# TRPC4 PAM: positive allosteric modulators of TRPC4, primary screen, cell-based, mouse TRPC4beta, HEK293 mu-opioid, Fluo-4 calcium. Short transient receptor potential channel 4 (Mus musculus), Q9QUQ5. DAMGO EC20, Fluo-4 Ca2+ flux; stronger effect = higher value. B-score at 10 µM. 0.42% of 310,000 active. AID 2227, 2009;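 active = B-score of calcium response area above 5 SD of library B-scores, with initial fluorescence ratio within 5 SD of library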;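 also: B-score of integrated fluorescence ratio over time as area under calcium response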
# TRPC4 sel inh 2: mouse TRPC4 off-target activity of TRPC6 inhibitors, second screen. shares compounds with TRPC6 inh. HEK293 TRPC4/MOR, membrane potential dye fluorescence; channel activated by saturating DAMGO dose. inhibition, % at 10 µM. 42% of 920 active;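 active = compounds whose fluorescence signal differed from control wells by over 3 SD, either direction, in both duplicate plates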
# TRPC4 spec: mouse TRPC4 modulation by TRPC6 hits, confirmation, selectivity assay for TRPC6 inhibitor project, cell-based, HEK293 TRPC4/mu-opioid, membrane potential dye | activity change, negative = inhibition, % at 10 µM | AID 2777, 2010 | 61% of 920 active | shares compounds with TRPC6 inh | membrane potential fluorescence;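 active = rise or fall in signal beyond 3 SD of buffer-only wells in both replicate plates, either sign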;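 also: integrated kinetic ratio of fluorescence range over baseline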
# HEK293 MPD ctr 2-1: nonspecific membrane potential effects, parental HEK293, confirmation, counter-screen for TRPC6 inhibitor project, cell-based, second counter screen. shares compounds with TRPC6 inh. parental HEK293 membrane potential dye fluorescence; maximal acetylcholine challenge after compound addition. signal change vs control, % at 10 µM. 31% of 920 active. AID 2779, 2010;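 active = membrane potential signal moving either way by over 3 SD of the maximum-effect control, in both duplicate plates, meaning non-specific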
# HEK293 MPD ctr-1: membrane potential modulation in parental HEK293, confirmation, counter-screen for TRPC6 inhibitor project, cell-based. 60% of 920 active. parental HEK293 membrane potential dye fluorescence. shares compounds with TRPC6 inh. membrane potential signal change, % at 10 µM. AID 2780, 2010;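 active = membrane potential signal shifting up or down by more than 3 SD of buffer-only wells, on both duplicate plates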
# HEK293 MPD ctr-2: parental HEK293 membrane potential modulation, confirmation, counter-screen for TRPC6 modulator project, cell-based; AID 488924, 2010; 51% of 2,400 active; shares compounds with TRPC6 inh; membrane potential dye fluorescence; membrane potential signal change, % at 10 µM;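 active = membrane potential signal moves up or down beyond 5 SD from buffer-only wells, on both duplicate plates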
# HEK293 MPD ctr 2-2: second check of TRPC6 modulator effects in parental HEK293 cells; shares compounds with TRPC6 inh; 14% of 2,400 active; membrane potential dye fluorescence; after compound, maximal acetylcholine stimulation; inhibition, % at 10 µM;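 active = membrane potential signal drops by more than 5 SD from the mean control signal, in both duplicate plates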;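 also: plate controls were acetylcholine ECmax control wells for no effect and buffer only wells for full effect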
# TRPC4/MOR mod: TRPC4 modulation by TRPC6 hit compounds, confirmation, selectivity assay for TRPC6 modulator project, cell-based, HEK293 TRPC4/mu-opioid, membrane potential dye, mouse | shares compounds with TRPC6 inh | membrane potential fluorescence | percent change from control (negative = decrease, positive = increase), % at 10 µM | 69% of 2,400 active | AID 488927, 2010;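 active = membrane potential signal moved up or down beyond 5 SD of buffer control wells, in both duplicate plates, actives on both sides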;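 also: plate controls were assay buffer wells for no effect and DAMGO maximal-effect wells for full effect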
# TRPC4/MOR inh 2: mouse TRPC4 off-target activity of TRPC6 modulators, second screen. AID 488928. 55% of 2,400 active. shares compounds with TRPC6 inh. HEK293 TRPC4/mu-opioid, membrane potential dye fluorescence; stimulated with maximal-effect DAMGO. inhibition, % at 10 µM;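 active = drop in membrane potential signal beyond 5 SD of the control wells in both duplicate plates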;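 also: TRPC4 counter screen for TRPC6 hits run under conditions tuned for TRPC6 not TRPC4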
# TRPC6 block conf: mouse TRPC6 channel inhibitors, confirmation, HEK293 cells, membrane potential dye, duplicate; inhibition, % at 10 µM; AID 488960, 2010; ACh-evoked depolarization; 43% of 3,300 active; shares compounds with TRPC6 inh;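 active = fluorescence ratio falls more than 5 SD below the full-stimulation control mean, in both duplicate runs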;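 also: integrated fluorescence ratio of peak minus minimum over baseline after agonist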
# TRPC6 act conf: mouse TRPC6 channel activators, confirmation, HEK293 cells, membrane potential dye, duplicate; activation, % at 10 µM; shares compounds with TRPC6 inh; 11% of 2,800 active; AID 488961, 2010; HEK293-TRPC6 membrane potential dye fluorescence, FDSS;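 active = ratio signal rise beyond 5 SD above unstimulated control wells' mean, seen in both duplicate runs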;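 also: plate controls were buffer EC0 wells for no effect and acetylcholine ECmax response for full effect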
# * marks the source's active call; other numbers are inactive results; i = inactive; x = no result shown.
SMILES,TRPC6 act,Platelet DG rel,TRPC4 block,TRPC6 inh,TRPC4 act,TRPC4 PAM,TRPC4 sel inh 2,TRPC4 spec,HEK293 MPD ctr 2-1,HEK293 MPD ctr-1,TRPC6 block conf,TRPC6 act conf,others
COCCn1c(=O)[nH]c(=O)c2cc(C(=O)c3cc(Cl)ccc3O)cnc21,i,-0.1,i,i,i,i,x,x,x,x,x,x,
COc1cccc(CN2CCN(C(=O)c3cccc4ccccc34)CC2)c1,11.5*,2.6,i,i,i,i,x,x,x,x,i,33.0%*,HEK293 MPD ctr-2=i;HEK293 MPD ctr 2-2=i;TRPC4/MOR mod=10.5%*;TRPC4/MOR inh 2=i
Cc1ccc(CNC(=O)c2cc(-c3ccccc3)nn2CC2CC(c3cccc([N+](=O)[O-])c3)=NO2)cc1 (stereo unspecified),i,4.9,i,i,i,i,x,x,x,x,x,x,
Cc1ccc(-c2nc(N3CCN(C)CC3)c3ccccc3n2)cc1,i,0.8,i,-9.01*,i,i,i,-20.6%*,i,-360.5%*,i,i,
COC(=O)Cn1c(N)[n+](Cc2ccccc2)c2ccccc21,i,1.5,i,i,i,i,x,x,x,x,x,x,
CNC(=O)Cn1c(C)cc(=O)c2cccc(OC)c21,i,2.7,i,-6.92*,i,i,x,x,x,x,40.0%*,i,HEK293 MPD ctr-2=-471.0%*;HEK293 MPD ctr 2-2=i;TRPC4/MOR mod=-70.5%*;TRPC4/MOR inh 2=41.0%*
Clc1ccc(-c2c[n+]3c(n2-c2ccccc2)SCC3)cc1,i,3.3,i,i,i,i,x,x,x,x,x,x,
